In publication PMC6815762 (Drug Design, Development and Therapy, 2019):
Peptide text beside a SMILES is read from it.

Tests used:
[1] = target: integrin αvβ3 (Homo sapiens, UniProt P05106+P06756); assay: Determination of the dissociation constant by ELISA; type: binding
Outline: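 Solution-phase ELISA after Friguet. Integrin αvβ3 (serial, 0.5–32 nM) was equilibrated with test peptide (0.5 nM) for 4 hrs at 37°C. The mixture was moved to wells precoated with anti-integrin αvβ3 antibody (1:50) for 1 hr at room temperature, washed, and bound complexes detected by ELISA. Absorbance was taken without receptor (A0) and at each receptor concentration (A). Run in triplicate; Kd from one-site specific binding nonlinear regression.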

[2] = system: hCMEC/D3 cells; assay: Cell proliferation assay; type: cell-based, human; conditions: 48 hr incubation, MTT, 570 nm, p > 0.05
[3] = system: hCMEC/D3 cells; assay: Tube formation assay on Matrigel; type: cell-based, human; conditions: VEGF 10 ng/mL, positive control, 12 hr
[4] = target: integrin αvβ3 (UniProt P06756); assay: ELISA
Sequence of integrin αvβ3 (UniProt P06756) (P06756 31-1048, chain 1 of 2): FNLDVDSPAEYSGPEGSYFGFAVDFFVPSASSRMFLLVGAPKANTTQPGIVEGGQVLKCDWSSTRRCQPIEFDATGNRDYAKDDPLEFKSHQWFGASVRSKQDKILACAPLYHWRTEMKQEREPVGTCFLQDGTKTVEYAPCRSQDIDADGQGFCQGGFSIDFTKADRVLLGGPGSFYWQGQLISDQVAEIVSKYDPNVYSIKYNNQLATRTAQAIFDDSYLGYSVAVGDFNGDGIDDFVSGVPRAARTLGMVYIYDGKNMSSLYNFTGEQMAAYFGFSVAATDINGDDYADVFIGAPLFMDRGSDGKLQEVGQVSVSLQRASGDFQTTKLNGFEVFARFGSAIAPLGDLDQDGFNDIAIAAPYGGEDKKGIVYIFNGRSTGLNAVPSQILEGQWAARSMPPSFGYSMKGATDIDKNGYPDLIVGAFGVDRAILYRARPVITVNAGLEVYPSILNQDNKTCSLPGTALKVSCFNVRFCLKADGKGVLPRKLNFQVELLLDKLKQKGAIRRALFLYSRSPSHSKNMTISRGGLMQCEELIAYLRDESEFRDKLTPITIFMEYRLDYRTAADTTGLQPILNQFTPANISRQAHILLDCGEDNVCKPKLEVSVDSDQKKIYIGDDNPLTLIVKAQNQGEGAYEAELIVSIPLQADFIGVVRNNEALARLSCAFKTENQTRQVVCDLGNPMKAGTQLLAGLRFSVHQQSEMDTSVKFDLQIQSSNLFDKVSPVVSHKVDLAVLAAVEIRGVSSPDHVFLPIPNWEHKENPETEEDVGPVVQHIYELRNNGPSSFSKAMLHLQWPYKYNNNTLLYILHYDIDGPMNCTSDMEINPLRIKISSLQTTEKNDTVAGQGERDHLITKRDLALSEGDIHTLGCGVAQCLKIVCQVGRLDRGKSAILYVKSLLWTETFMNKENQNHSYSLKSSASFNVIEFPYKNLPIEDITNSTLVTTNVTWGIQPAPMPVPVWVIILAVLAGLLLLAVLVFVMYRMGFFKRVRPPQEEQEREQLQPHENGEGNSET
Sequence of integrin αvβ3 (UniProt P06756) (P05106 27-788, chain 2 of 2, further chain): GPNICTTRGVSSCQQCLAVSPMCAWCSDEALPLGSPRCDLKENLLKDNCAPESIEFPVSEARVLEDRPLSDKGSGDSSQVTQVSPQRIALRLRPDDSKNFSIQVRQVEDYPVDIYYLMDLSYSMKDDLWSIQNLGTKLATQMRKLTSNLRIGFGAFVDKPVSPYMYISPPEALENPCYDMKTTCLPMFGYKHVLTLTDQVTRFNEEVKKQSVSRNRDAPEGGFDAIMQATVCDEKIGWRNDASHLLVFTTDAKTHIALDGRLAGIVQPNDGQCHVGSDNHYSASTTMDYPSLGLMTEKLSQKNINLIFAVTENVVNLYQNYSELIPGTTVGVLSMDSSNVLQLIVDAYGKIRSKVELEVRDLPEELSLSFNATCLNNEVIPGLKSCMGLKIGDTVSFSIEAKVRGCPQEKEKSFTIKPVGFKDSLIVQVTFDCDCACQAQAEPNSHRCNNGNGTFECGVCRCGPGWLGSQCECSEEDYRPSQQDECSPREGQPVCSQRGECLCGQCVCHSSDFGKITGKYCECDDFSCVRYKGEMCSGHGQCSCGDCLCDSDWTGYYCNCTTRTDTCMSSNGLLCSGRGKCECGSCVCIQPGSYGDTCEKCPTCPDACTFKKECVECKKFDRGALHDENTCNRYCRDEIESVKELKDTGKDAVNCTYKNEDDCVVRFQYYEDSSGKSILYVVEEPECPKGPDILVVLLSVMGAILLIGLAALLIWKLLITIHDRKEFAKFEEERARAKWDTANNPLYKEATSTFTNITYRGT

Sequence of integrin αvβ3 (Homo sapiens, UniProt P05106+P06756) (P06756 31-1048): as the sequence (P06756 31-1048, chain 1 of 2) above
Sequence of integrin αvβ3 (Homo sapiens, UniProt P05106+P06756) (P05106 27-788): as the sequence (P05106 27-788, chain 2 of 2, further chain) above

N=C(N)NCCC[C@H](NC(=O)[C@@H]1CCCN1C(=O)[C@H](Cc1c[nH]c2ccccc12)NC(=O)[C@H](CCCNC(=N)N)NC(=O)[C@H](Cc1ccccc1)NC(=O)[C@H](CC(=O)O)NC(=O)CNC(=O)[C@@H](N)CCCNC(=N)N)C(=O)O [GCPF] (H-RGDFRWPR-OH)
Kd [1]: 2.41 ± 0.455 nM
proliferation inhibition rate ([2]; 1 μg/mL): 0.15%
proliferation inhibition rate ([2]; 10 μg/mL): 13.49%
proliferation inhibition rate ([2]; 100 μg/mL): 3.90%
proliferation inhibition rate ([2]; 1000 μg/mL): 1.98%

VEGF
tube formation, result in words [3]: the tube-like structures were developed from clear elongated cell bodies, which connected to form a polygon network

B1: GCPF peptide (peptide)
peptide: RGDFRWPR
Kd [4]: 2.41 nM
